Measurements reported in ChEMBL document CHEMBL1153878, “Hansch analysis of veratric acid derivatives as antimicrobial agents” (2009).
Values after ≈ are worked out from the molar mass of the structure shown. Values joined by “and” are separate entries in the source; they are usually repeats but may differ in a detail not shown here. Identical values can stand only once.

What was measured:
Assay type in all cases: functional
[1] = test system: Staphylococcus aureus; assay: Antibacterial activity against Staphylococcus aureus MTCC 1430 by serial dilution method; design: -logMIC: scale not given here
Method in brief: (§1)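 Tube serial dilution in 1 ml sterile double strength nutrient broth I.P., test range […] per ml. Inoculum: […] of a saline suspension at 10⁵ cfu/ml from a fresh 24-h culture, grown in double strength nutrient broth at 37 ± 1 °C. […] Exact MIC refined by further dilution of the stock.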

[2] = test system: Bacillus subtilis; assay: Antibacterial activity against Bacillus subtilis MTCC 2423 by serial dilution method; design: -logMIC: unit not given here; method in brief: as §1
[3] = test system: Escherichia coli; assay: Antibacterial activity against Escherichia coli MTCC 739 by serial dilution method; design: -logMIC: scale not given here; method in brief: as §1
[4] = test system: Candida albicans; assay: Antifungal activity against Candida albicans MTCC 227 by serial dilution method; design: -logMIC: unit not given here
[5] = test system: Aspergillus niger; assay: Antifungal activity against Aspergillus niger MTCC 2425 by serial dilution method; design: -logMIC: scale not given here
[6] = Staphylococcus aureus, MTCC 1430, read-out: MIC
[7] = Bacillus subtilis, MTCC 2423, read-out: MIC
[8] = Escherichia coli, MTCC 739, read-out: MIC
[9] = Candida albicans, MTCC 227, read-out: MIC
[10] = Aspergillus niger, MTCC 2425, read-out: MIC

| Compound | -logMIC [1] | MIC [1, 6] [µg/mL] | -logMIC [2] | MIC [2, 7] [µg/mL] | -logMIC [3] | MIC [3, 8] [µg/mL] | -logMIC [4] | MIC [4, 9] [µg/mL] | -logMIC [5] | MIC [5, 10] [µg/mL] | MIC [1] [µg/mL] | MIC [2] [µg/mL] | MIC [3] [µg/mL] | MIC [4] [µg/mL] | MIC [5] [µg/mL] |
| --- | --- | --- | --- | --- | --- | --- | --- | --- | --- | --- | --- | --- | --- | --- | --- |
| COc1ccc(C(=O)Nc2cccc(Cl)c2)cc1OC | 1.17 | 20 (≈ 68.6 µM) | 1.39 | 12 (≈ 41.1 µM) | 1.23 | 17 (≈ 58.3 µM) | 1.29 | 15 (≈ 51.4 µM) | 1.32 | 14 (≈ 48 µM) |  |  |  |  |  |
| COc1ccc(C(=O)N(C)C)cc1OC | 1.08 | 17 (≈ 81.2 µM) | 1.21 | 13 (≈ 62.1 µM) | 1.15 | 15 (≈ 71.7 µM) | 1.31 | 10 (≈ 47.8 µM) | 1.31 | 10 (≈ 47.8 µM) |  |  |  |  |  |
| CCCCCCOC(=O)c1ccc(OC)c(OC)c1 | 1.2 | 16.5 (≈ 62 µM) | 1.33 | 12.5 (≈ 46.9 µM) | 1.22 | 16 (≈ 60.1 µM) | 1.3 | 13 (≈ 48.8 µM) | 1.28 | 14 (≈ 52.6 µM) |  |  |  |  |  |
| COc1ccc(C(=O)NCCO)cc1OC | 1.04 | 21 (≈ 93.2 µM) | 1.18 | 15 (≈ 66.6 µM) | 1.08 | 19 (≈ 84.4 µM) | 1.29 | 11.5 (≈ 51.1 µM) | 1.29 | 11.5 (≈ 51.1 µM) |  |  |  |  |  |
| COc1ccc(C(=O)Nc2ccc(Cl)cc2)cc1OC | 1.19 | 19 (≈ 65.1 µM) | 1.28 | 15 (≈ 51.4 µM) | 1.39 | 12 (≈ 41.1 µM) | 1.34 | 13.5 (≈ 46.3 µM) | 1.3 | 14.5 (≈ 49.7 µM) |  |  |  |  |  |
| COc1ccc(C(=O)OCc2ccccc2)cc1OC | 1.1 | 21.5 (≈ 79 µM) | 1.34 | 12.5 (≈ 45.9 µM) | 1.18 | 18 (≈ 66.1 µM) | 1.3 | 13.5 (≈ 49.6 µM) | 1.29 | 14 (≈ 51.4 µM) |  |  |  |  |  |
| COc1ccc(C(=O)Oc2cccc3cccnc23)cc1OC | 1.45 | 11 (≈ 35.6 µM) | 1.53 | 9 (≈ 29.1 µM) | 1.56 | 8.5 (≈ 27.5 µM) | 1.35 | 13.5 (≈ 43.6 µM) | 1.34 | 14 (≈ 45.3 µM) |  |  |  |  |  |
| COc1ccc(C(=O)N(CCO)CCO)cc1OC | 1.21 | 16.5 (≈ 61.3 µM) | 1.31 | 12.5 (≈ 46.4 µM) | 1.21 | 16.5 (≈ 61.3 µM) | 1.31 | 12.5 (≈ 46.4 µM) | 1.36 | 12 (≈ 44.6 µM) |  |  |  |  |  |
| CCOC(=O)c1ccc(OC)c(OC)c1 | 0.98 | 22 (≈ 105 µM) | 1.12 | 16 (≈ 76.1 µM) | 1.02 | 20 (≈ 95.1 µM) | 1.23 | 12 (≈ 57.1 µM) | 1.23 | 12 (≈ 57.1 µM) |  |  |  |  |  |
| COc1ccc(C(=O)NN)cc1OC | 0.93 | 23 (≈ 117 µM) | 1.15 | 14 (≈ 71.4 µM) | 0.93 | 23 (≈ 117 µM) | 1.15 | 14 (≈ 71.4 µM) | 1.12 | 15 (≈ 76.5 µM) |  |  |  |  |  |
| COc1ccc(C(=O)Nc2ccccc2Cl)cc1OC | 1.28 | 15 (≈ 51.4 µM) | 1.39 | 12 (≈ 41.1 µM) | 1.23 | 17 (≈ 58.3 µM) | 1.34 | 13.5 (≈ 46.3 µM) | 1.34 | 13.5 (≈ 46.3 µM) |  |  |  |  |  |
| COc1ccc(C(=O)Nc2ccccc2C)cc1OC | 1.2 | 17 (≈ 62.7 µM) | 1.26 | 15 (≈ 55.3 µM) | 1.16 | 18.5 (≈ 68.2 µM) | 1.31 | 13 (≈ 47.9 µM) | 1.4 | 11 (≈ 40.5 µM) |  |  |  |  |  |
| COc1ccc(C(=O)NCc2ccccc2)cc1OC | 1.15 | 19 (≈ 70 µM) | 1.32 | 13 (≈ 47.9 µM) | 1.15 | 19 (≈ 70 µM) | 1.32 | 13 (≈ 47.9 µM) | 1.36 | 12 (≈ 44.2 µM) |  |  |  |  |  |
| CCCOC(=O)c1ccc(OC)c(OC)c1 | 0.98 | 24 (≈ 107 µM) | 1.2 | 14 (≈ 62.4 µM) | 1.25 | 12.5 (≈ 55.7 µM) | 1.1 | 18 (≈ 80.3 µM) | 1.2 | 14 (≈ 62.4 µM) |  |  |  |  |  |
| CCCCOC(=O)c1ccc(OC)c(OC)c1 | 1.1 | 19 (≈ 79.7 µM) | 1.2 | 15 (≈ 63 µM) | 1.1 | 19 (≈ 79.7 µM) | 1.2 | 15 (≈ 63 µM) | 1.15 | 17 (≈ 71.3 µM) |  |  |  |  |  |
| COc1ccc(C(=O)OCC(C)C)cc1OC | 1.08 and 1.1 | 20 (≈ 83.9 µM) | 1.23 and 1.17 | 14 (≈ 58.8 µM) | 1.17 and 1.1 | 16 (≈ 67.1 µM) | 1.25 and 1.34 | 13.5 (≈ 56.7 µM) | 1.28 and 1.17 | 12.5 (≈ 52.5 µM) | 19 (≈ 79.7 µM) | 16 (≈ 67.1 µM) | 19 (≈ 79.7 µM) | 11 (≈ 46.2 µM) | 16 (≈ 67.1 µM) |

| Compound | -logMIC [1] | MIC [1, 6] [µg/mL] | -logMIC [2] | MIC [2, 7] [µg/mL] | -logMIC [3] | MIC [3, 8] [µg/mL] | -logMIC [4] | MIC [4, 9] [µg/mL] | -logMIC [5] | MIC [5, 10] [µg/mL] | MIC [1] [µg/mL] | MIC [2] [µg/mL] | MIC [3] [µg/mL] | MIC [4] [µg/mL] | MIC [5] [µg/mL] |
| --- | --- | --- | --- | --- | --- | --- | --- | --- | --- | --- | --- | --- | --- | --- | --- |
| COc1ccc(C(=O)OC(C)(C)C)cc1OC | 1.08 | 20 (≈ 83.9 µM) | 1.2 | 15 (≈ 63 µM) | 1.08 | 20 (≈ 83.9 µM) | 1.38 | 10 (≈ 42 µM) | 1.3 | 12 (≈ 50.4 µM) |  |  |  |  |  |
| CCNC(=O)c1ccc(OC)c(OC)c1 | 0.95 | 23.5 (≈ 112 µM) | 1.21 | 13 (≈ 62.1 µM) | 1.01 | 20 (≈ 95.6 µM) | 1.31 | 10 (≈ 47.8 µM) | 1.26 | 11.5 (≈ 55 µM) |  |  |  |  |  |
| CCCNC(=O)c1ccc(OC)c(OC)c1 | 1.08 | 19 (≈ 85.1 µM) | 1.23 | 13 (≈ 58.2 µM) | 1.08 | 19 (≈ 85.1 µM) | 1.25 | 12.5 (≈ 56 µM) | 1.28 | 12 (≈ 53.7 µM) |  |  |  |  |  |
| COc1ccc(C(=O)N2CCOCC2)cc1OC | 1.08 | 21 (≈ 83.6 µM) | 1.28 | 13 (≈ 51.7 µM) | 1.17 | 17 (≈ 67.7 µM) | 1.37 | 11 (≈ 43.8 µM) | 1.33 | 12 (≈ 47.8 µM) |  |  |  |  |  |
| CCCCCCCOC(=O)c1ccc(OC)c(OC)c1 | 1.25 | 16 (≈ 57.1 µM) | 1.35 | 12.5 (≈ 44.6 µM) | 1.3 | 14 (≈ 49.9 µM) | 1.25 | 16 (≈ 57.1 µM) | 1.37 | 12 (≈ 42.8 µM) |  |  |  |  |  |
| COc1ccc(C(=O)Oc2ccccc2)cc1OC | 1.15 | 18 (≈ 69.7 µM) | 1.27 | 14 (≈ 54.2 µM) | 1.21 | 16 (≈ 61.9 µM) | 1.3 | 12.5 (≈ 48.4 µM) | 1.34 | 11.5 (≈ 44.5 µM) |  |  |  |  |  |
| CNC(=O)c1ccc(OC)c(OC)c1 | 0.95 | 22 (≈ 113 µM) | 1.18 | 13 (≈ 66.6 µM) | 1.05 | 17 (≈ 87.1 µM) | 1.28 | 13 (≈ 66.6 µM) | 1.18 | 12.5 (≈ 64 µM) |  |  |  |  |  |
| COc1ccc(C(=O)OCCC(C)C)cc1OC | 1.1 | 20 (≈ 79.3 µM) | 1.31 | 12.5 (≈ 49.5 µM) | 1.2 | 16 (≈ 63.4 µM) | 1.2 | 16 (≈ 63.4 µM) | 1.3 | 12.5 (≈ 49.5 µM) |  |  |  |  |  |
| COc1ccc(C(=O)N2CCCCC2)cc1OC | 1.15 | 17.5 (≈ 70.2 µM) | 1.33 | 12 (≈ 48.1 µM) | 1.1 | 20 (≈ 80.2 µM) | 1.25 | 14 (≈ 56.2 µM) | 1.28 | 13 (≈ 52.1 µM) |  |  |  |  |  |
| COc1ccc(C(=O)OC(C)C)cc1OC | 1.01 | 22 (≈ 98.1 µM) | 1.2 | 14 (≈ 62.4 µM) | 1.2 | 14 (≈ 62.4 µM) | 1.35 | 10 (≈ 44.6 µM) | 1.25 | 12.5 (≈ 55.7 µM) |  |  |  |  |  |
| C=CCOC(=O)c1ccc(OC)c(OC)c1 | 1 | 22 (≈ 99 µM) | 1.25 | 12.5 (≈ 56.2 µM) | 1.1 | 18 (≈ 81 µM) | 1.1 | 18 (≈ 81 µM) | 1.2 | 14 (≈ 63 µM) |  |  |  |  |  |
| COc1ccc(C(=O)Nc2ccccc2)cc1OC | 1.05 | 23 (≈ 89.4 µM) | 1.25 | 14 (≈ 54.4 µM) | 1.04 | 23 (≈ 89.4 µM) | 1.2 | 16 (≈ 62.2 µM) | 1.29 | 13 (≈ 50.5 µM) |  |  |  |  |  |
| CCCCCOC(=O)c1ccc(OC)c(OC)c1 | 1.1 | 20 (≈ 79.3 µM) | 1.31 | 12.5 (≈ 49.5 µM) | 1.1 | 20 (≈ 79.3 µM) | 1.1 | 20 (≈ 79.3 µM) | 1.1 | 20 (≈ 79.3 µM) |  |  |  |  |  |
| COc1ccc(C(N)=O)cc1OC | 0.9 | 23 (≈ 127 µM) | 1.09 | 15 (≈ 82.8 µM) | 0.95 | 20 (≈ 110 µM) | 1.25 | 10 (≈ 55.2 µM) | 1.2 | 11 (≈ 60.7 µM) |  |  |  |  |  |
| O=C(O)c1cn(C2CC2)c2cc(N3CCNCC3)c(F)cc2c1=O [CIPROFLOXACIN] | 3.33 |  | 3.33 |  | 3.33 |  |  |  |  |  |  |  |  |  |  |
| OC(Cn1cncn1)(Cn1cncn1)c1ccc(F)cc1F [FLUCONAZOLE] |  |  |  |  |  |  | 2.64 |  | 2.64 |  |  |  |  |  |  |
